The source of these data is ChEMBL document CHEMBL1158001, “Cytotoxic isoprenylated flavans of Broussonetia kazinoki” (1999).

Each structure is given as a SMILES string. Converted amounts (≈) assume the structure as drawn. *1 amine or outer side, *2 acyl side, *3 side chain or, on linkers, in order; H or OH if unused. Where a SMILES comes first, the peptide text is derived from it. Bridges are numbered along the chain shown (N, C = ends). Roman numbers before positions name the chains, in order. [ ]: non-standard residue; d: D form. Actinocin(1to9) = Cc1c2oc3c(C)ccc(C(=O)[*:2])c3nc-2c(C(=O)[*:1])c(N)c1=O; NMeV = CN[C@H](C(=O)O)C(C)C; Sar = CNCC(=O)O

One test has as its system 212 (Mus musculus). The test can be described thus: Cytotoxicity against mouse 212 cells after 6 days by MTT assay. To be noted: 144 h, read-out: ED50 (the source's name).
Test [1] can be described thus: Cytotoxicity against human PLC/PRF/5 cells after 6 days by MTT assay. Type of test: functional. To be noted: PLC-PRF-5, 144 h, read-out: ED50 (the source's name). The procedure, abridged:
(§1)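 Cells kept in DMEM with 10% FBS, 2 mM L-glutamine, penicillin and streptomycin. 1-3 × 10^3 cells/100 µL, attached 6 h, then fresh medium with a concentration series for 6 days at 37 °C in CO2, plus 10 mM HEPES pH 7.3. MTT (1 mg/mL in PBS) added for 4 h, formazan dissolved in DMSO, A550 read.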

For another test, the system named is HT-3. Description: Cytotoxicity against human HT-3 cells after 6 days by MTT assay. Type of test: functional. To be noted: for EC50: Homo sapiens, HT-3, 144 h, read-out: ED50 (the source's name). The procedure, abridged: as §1
(Formazan colour is commonly taken as a measure of viable cells.)

The subject of the next test is Ca-Ski. Description: Cytotoxicity against human CaSki cells after 6 days by MTT assay. Type of test: functional. To be noted: 144 h, read-out: ED50 (the source's name). The procedure, abridged: as §1
In the next test the test system is SiHa. Description: Cytotoxicity against human SiHa cells after 6 days by MTT assay. To be noted: for EC50: Homo sapiens, SiHa, 144 h, read-out: ED50 (the source's name). It counts as functional. The procedure, abridged:
as §1

A further test deals with T-24. The test can be described thus: Cytotoxicity against human T24 cells after 6 days by MTT assay. To be noted: T-24, 144 h, read-out: ED50 (the source's name). It counts as functional. The procedure, abridged:
as §1

With `C=CC(C)(C)c1cc(CCCc2cc(O)c3c(c2CC=C(C)C)CCC(C)(C)O3)c(O)cc1O` [KAZINOL D], the values for the EC50 (in the test on 212 (Mus musculus); in test [1]; in the test with HT-3) were 7 µg/mL (≈ 15.1 µM), 3.3 µg/mL (≈ 7.1 µM) and 3.6 µg/mL (≈ 7.75 µM), respectively.

`C=CC(C)(C)c1cc2c(cc1O)OC(c1cc(O)c3c(c1CC=C(C)C)CC(O)C(C)(C)O3)CC2` (stereo not given): the EC50 in the test on Ca-Ski is 8.2 µg/mL (≈ 17.1 µM); in the test with HT-3, 9.3 µg/mL (≈ 19.4 µM); in the test on SiHa, 9.3 µg/mL (≈ 19.4 µM).

For `C=CC(C)(C)c1cc2c(cc1O)OC(c1cc(CC=C(C)C)c(O)c(O)c1CC=C(C)C)CC2` (stereo not given) [KAZINOL Q], the EC50 was 3.8 µg/mL (≈ 8.21 µM) in the test with 212 (Mus musculus); 3.5 µg/mL (≈ 7.57 µM) in test [1]; 2.3 µg/mL (≈ 4.97 µM) in the test on T-24; 4.3 µg/mL (≈ 9.29 µM) in the test with HT-3; 4.7 µg/mL (≈ 10.2 µM) in the test on SiHa.

Turning to `Cc1c2oc3c(C)ccc(C(=O)N[C@@H]4C(=O)N[C@H](C(C)C)C(=O)N5CCC[C@H]5C(=O)N(C)CC(=O)N(C)[C@@H](C(C)C)C(=O)O[C@@H]4C)c3nc-2c(C(=O)N[C@@H]2C(=O)N[C@H](C(C)C)C(=O)N3CCC[C@H]3C(=O)N(C)CC(=O)N(C)[C@@H](C(C)C)C(=O)O[C@@H]2C)c(N)c1=O` [DACTINOMYCIN] (I: T[dV]P[Sar][NMeV] / II: T[dV]P[Sar][NMeV]; ester I:1-I:C, II:1-II:C; linker I:N-II:N via Actinocin(1to9)), the EC50 is 0.0014 µg/mL (≈ 0.00112 µM) in test [1], 0.0019 µg/mL (≈ 0.00151 µM) in the test with Ca-Ski and 0.0015 µg/mL (≈ 0.00119 µM) in the test on T-24. Also, the ED50 with HT-3 is on record as 5.6 ×10⁻⁴ ug/ml; with SiHa, 8.1 ×10⁻⁴ ug/ml.

As to `Oc1ccc(C2CCc3ccc(O)cc3O2)cc1` (stereo not given), the EC50 worked out at 17.4 µg/mL (≈ 71.8 µM) in the test on Ca-Ski, 11.6 µg/mL (≈ 47.9 µM) in the test with HT-3 and 8.9 µg/mL (≈ 36.7 µM) in the test on SiHa.

As for `C=CC(C)(C)c1cc(CCCc2cc(O)c3c(c2CC=C(C)C)C=CC(C)(C)O3)c(O)cc1O` [KAZINOL K], the EC50 with HT-3 amounted to 8.6 µg/mL (≈ 18.6 µM).
